Bioassay records: PubChem BioAssay, The Scripps Research Institute Molecular Screening Center
Hits are enriched below; roughly 2.3% of the tested compounds scored in any of these assays.
ABHD4 inh = ABHD4 inhibitors, primary screen, biochemical, fluorescence polarization, mouse; actives 0.54% (n = 370,000); (Lyso)-N-acylphosphatidylethanolamine lipase (Mus musculus), Q8VD66; inhibition, % at 8.92 µM; purified mABHD4, FP-Rh probe fluorescence polarization; AID 720543, 2013;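 active means inhibition exceeding the mean over every tested compound plus 3 SD, cut at about 30% in these data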;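 further: 0% = plate median of compound wells and 100% = S159A mutant with DMSO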
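assay system = mABHD4 protein | compound dosing = single nominal dose of 8.92 µM, 0.89% DMSO final | read-out basis = percent inhibition of probe binding, normalized to plate controls | schedule = Enzyme–compound pre-incubation 45 min, then probe 60 min, both 25 °C | detection = fluorescence polarization, excitation 525 nm, emission 598 nm, BODIPY TMR filters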
TCR CD3 inh = inhibitors of human TCR-CD3 interaction, primary screen, biochemical, fluorescence, TAMRA-labeled TCR probe; T-cell receptor (TCR); inhibition, % at 9.4 µM; actives 0.37% (n = 360,000); in the data active means inhibition above about 19%;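 further: recombinant mutant TCR 2C K166C tagged with TAMRA read by polarization; 0% = receptor in buffer alone and 100% = receptor with positive control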
SIAE inh = human SIAE inhibitors, primary screen, biochemical, fluorescence polarization, FP-Rh probe, 1536-well HTS | Sialate O-acetylesterase (Homo sapiens), Q9HAT2 | SIAE FP-Rh probe binding | inhibition, % at 9.66 µM | actives 0.69% (n = 370,000) | AID 1053197, 2014;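 active means inhibition above a cutoff: mean of compounds within the control limits plus 3 SD of those, cut at about 17% in these data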;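 further: 0% = plate median of compound wells and 100% = probe without SIAE protein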
Target sequence (Q9HAT2 whole entry, looked up): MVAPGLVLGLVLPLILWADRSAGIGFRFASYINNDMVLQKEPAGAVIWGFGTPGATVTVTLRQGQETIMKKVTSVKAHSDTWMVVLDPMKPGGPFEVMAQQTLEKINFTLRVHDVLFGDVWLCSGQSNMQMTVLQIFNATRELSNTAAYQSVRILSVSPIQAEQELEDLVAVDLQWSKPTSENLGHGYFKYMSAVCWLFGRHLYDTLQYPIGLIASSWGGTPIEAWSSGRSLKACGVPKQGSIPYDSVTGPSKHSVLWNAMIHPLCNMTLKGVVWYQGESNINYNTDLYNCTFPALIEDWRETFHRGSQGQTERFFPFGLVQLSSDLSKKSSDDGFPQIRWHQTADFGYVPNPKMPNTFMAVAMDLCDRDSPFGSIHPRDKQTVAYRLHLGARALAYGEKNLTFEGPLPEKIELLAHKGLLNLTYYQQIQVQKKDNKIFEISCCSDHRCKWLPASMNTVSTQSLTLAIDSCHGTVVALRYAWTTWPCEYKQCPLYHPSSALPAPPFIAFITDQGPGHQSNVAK
HTRA1 inhibitor = HTRA1 serine protease inhibitors, primary screen, biochemical, fluorescence polarization, HTS; Q92743; recombinant HTRA1, FP-rhodamine activity-based probe; inhibition, % at 5.96 µM; actives 0.5% (n = 340,000); in the data active means inhibition above about 36%;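 further: 0% = enzyme with DMSO and 100% = wells lacking enzyme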
pPAFAH inh = pPAFAH enzyme inhibitors, primary screen, biochemical, fluorescence polarization, human; Platelet-activating factor acetylhydrolase (Homo sapiens), Q13093; recombinant pPAFAH, FP-rhodamine probe fluorescence polarization; actives 1.5% (n = 330,000); inhibition, % at 3.39 µM;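 active means inhibition above the mean inhibition across the screen plus 3 SD, cut at about 25% in these data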;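 further: inhibitors block binding of the rhodamine activity-based probe so polarization drops; 0% = enzyme with DMSO and 100% = wells lacking pPAFAH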
Numbers without * were called inactive.

`CCN1/C(=C/C=C/c2oc3ccc4ccccc4c3[n+]2CC)Oc2ccc3ccccc3c21` gave pPAFAH inh 42*.
NNC(=O)c1nn(-c2ccc(Cl)cc2)cc1O was read as ABHD4 inh 12, TCR CD3 inh 6, SIAE inh 10, HTRA1 inhibitor 28 and pPAFAH inh 34*.
For O=[N+]([O-])c1cc(-c2ccc(/C=N\n3cnnc3)o2)cc([N+](=O)[O-])c1 the results were ABHD4 inh 23, TCR CD3 inh 4, SIAE inh 6, HTRA1 inhibitor 30 and pPAFAH inh 27*.
Screening Cc1ccc(C(=O)NCCCNC(=O)c2ccco2)cc1 returned ABHD4 inh 3, TCR CD3 inh -2, SIAE inh -2, HTRA1 inhibitor 1 and pPAFAH inh -1.
`COC(=O)[C@]12C[C@H](CC(=O)NCCCCc3ccccc3)C(=O)N(Cc3ccco3)C1=C[C@H](C(C)C)O[C@@H]2C1CC1` gave ABHD4 inh 3 and SIAE inh 3.
`CCOc1ccccc1-n1c(=S)sc2c(=O)n(-c3ccccc3)c(=S)[nH]c21` gave ABHD4 inh 1, TCR CD3 inh 6, SIAE inh 19*, HTRA1 inhibitor -3 and pPAFAH inh 2.
`Cc1ccc(CNc2ccc3c(c2)OCO3)cc1` gave HTRA1 inhibitor 49* and pPAFAH inh 19.
CCc1ccc(S(=O)(=O)/N=C2\C=CC(=O)c3ccccc32)cc1 was read as pPAFAH inh 40*.
`Cc1ccc(C)c(OCCC(=O)OCC(=O)NNC(=O)c2ccccc2)c1` gave ABHD4 inh 3, TCR CD3 inh 0, SIAE inh 3, HTRA1 inhibitor -3 and pPAFAH inh 31*.
Cc1ccc(-c2csc3ncnc(SCc4ccc(C(=O)O)cc4)c23)cc1 was read as ABHD4 inh -17, TCR CD3 inh -1, SIAE inh 0 and pPAFAH inh 29*.
Screening C=CCOC(=O)N[C@H](c1cccc(OC)c1)[C@H](C)/C=C/CC(=O)OC returned ABHD4 inh -3 and SIAE inh 2.
`CCN1C(=O)c2cccc3c(S(=O)(=O)Nc4ccccc4)ccc1c23` gave HTRA1 inhibitor -7 and pPAFAH inh 25*.
For CC(=O)N1CCN(c2ccc(NCc3ccc(F)cc3)cc2)CC1 the results were ABHD4 inh 20, TCR CD3 inh 3, SIAE inh 5, HTRA1 inhibitor 16 and pPAFAH inh 17.
CCCCNc1c(-c2ccc(OC)c(Sc3ccc(OC)cc3)c2)nc2cnccn12 was read as ABHD4 inh 5, TCR CD3 inh 4, SIAE inh 9, HTRA1 inhibitor 1 and pPAFAH inh 16.
Screening Cc1ccc(C(=O)OCC(=O)NNC(=O)c2ccccc2)c(O)c1 returned ABHD4 inh -3, TCR CD3 inh 6, SIAE inh 5, HTRA1 inhibitor 1 and pPAFAH inh 7.
O=C(CSc1nc2ccccc2nc1N1CCCC1)N1CCN(c2cccc(C(F)(F)F)c2)CC1 was read as ABHD4 inh 10 and SIAE inh 5.
`COc1cccc(N2CCN(C(=O)CCNS(=O)(=O)c3ccc(F)c(F)c3)CC2)c1` gave ABHD4 inh -1, TCR CD3 inh 4, SIAE inh 9, HTRA1 inhibitor -11 and pPAFAH inh 29*.
`CCC(C)Nc1nc(-c2ccc3c(c2)NC(=O)CO3)cs1` (stereo not drawn) gave ABHD4 inh -15, TCR CD3 inh -7, SIAE inh -15, HTRA1 inhibitor 6 and pPAFAH inh 25*.
Screening Cc1cccc(C)c1NC(=O)C1(C)CSCC(=O)N1Cc1cccs1 (stereo not drawn) returned ABHD4 inh -7, TCR CD3 inh 11 and SIAE inh 0.
COc1cc(OC)c(N(C)S(=O)(=O)c2cccc(C(=O)OCC(=O)NCc3ccco3)c2)cc1Cl was read as ABHD4 inh -1, TCR CD3 inh -2, SIAE inh -4, HTRA1 inhibitor -21 and pPAFAH inh 33*.
Screening C[C@H]1[C@@H](N(C)Cc2ccccc2)CC[C@@]23CCCN2C(=O)CCC[C@@H]13 returned ABHD4 inh 2 and SIAE inh 2.
`O=C(CSc1nnc(CCc2ccccc2)n1-c1ccc(Cl)cc1)NCc1ccccc1` gave ABHD4 inh -12, TCR CD3 inh -8, SIAE inh -4, HTRA1 inhibitor -19 and pPAFAH inh 35*.
Screening Cc1cc(/C=C2\SC(=S)NC2=O)c(C)n1-c1ccccc1 returned ABHD4 inh 8, TCR CD3 inh 6, SIAE inh -8 and pPAFAH inh 30*.
`O=C1CC[C@@H](CN(Cc2ccccn2)Cc2nc(Cc3cccc(C(F)(F)F)c3)no2)N1` gave ABHD4 inh 0, TCR CD3 inh -5, SIAE inh 5, HTRA1 inhibitor 1 and pPAFAH inh 6.
For COc1ccc(-n2c(CCc3ccccc3)nnc2SCC(=O)NCc2ccccc2)cc1 the results were ABHD4 inh -20, TCR CD3 inh 2, SIAE inh -5, HTRA1 inhibitor -12 and pPAFAH inh 11.
For CC(C)c1ccc(N=c2c([N+](=O)[O-])nn(-c3ccc4c(c3)OCCO4)n2O)cc1 the results were ABHD4 inh 13, TCR CD3 inh -2, SIAE inh 3, HTRA1 inhibitor 10 and pPAFAH inh 10.
`COC(=O)c1ccc(N2C(c3ccsc3)=Cc3cc4c(cc3C2CC(=O)c2ccco2)OCO4)cc1` (stereo not drawn) gave ABHD4 inh 4, TCR CD3 inh 3 and SIAE inh 6.
Cc1cccc(S(=O)(=O)Nc2ccc(-c3nc4ccc(C)cc4s3)cc2)c1 was read as ABHD4 inh -92, TCR CD3 inh 0, SIAE inh 4, HTRA1 inhibitor -99 and pPAFAH inh 33*.
`O=[N+]([O-])c1cc(C=Nc2cccc3c(O)cccc23)ccc1Cl` gave pPAFAH inh 25*.
Cc1ccc(/C=C2\SC(N3CCCC3)=NC2=O)cc1 was read as ABHD4 inh 0, TCR CD3 inh -5, SIAE inh -2 and pPAFAH inh 2.
For COc1ccccc1NC(=O)c1cc2c(CO)cnc(C)c2oc1=Nc1cccc(C(N)=O)c1 the results were ABHD4 inh -11, TCR CD3 inh 0, SIAE inh 1, HTRA1 inhibitor -3 and pPAFAH inh 25*.
